According to ChEMBL document CHEMBL1156597, “Structure-activity relationship of kahalalide F synthetic analogues” (J Med Chem, 2008):

Assays:
HT-29 = assay: Cytotoxicity against human HT29 cells after 48 hrs by SRB assay; assay type: functional, cell-based; settings: for CC50 / GI50 / TGI: Homo sapiens, HT-29, 48 h; for CC50: read-out: LC50 (the source's name)
How it was run: (§1)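 Cells grown in RPMI 1640 with 10% FBS and penicillin/streptomycin at 37 °C and 5% CO₂, trypsinized, then seeded at 5 × 10³/well. After 18 h drug-free attachment, samples in DMSO/EtOH/PBS (0.5:0.5:99) were added for 48 h continuous exposure. Cells were fixed with cold TCA (1 h, 4 °C) and stained with SRB (10 min). Tris-solubilized stain read at 490 nm. Triplicate wells, mean ± SD; GI₅₀ derived.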

SK-MEL-28 = assay: Cytotoxicity against human SK-MEL-28 cells after 48 hrs by SRB assay; assay type: functional, cell-based; settings: for CC50: Homo sapiens, SK-MEL-28, 48 h, read-out: LC50 (the source's name); how it was run: as §1
HeLa = assay: Cytotoxicity against human HeLa cells after 48 hrs by SRB assay; assay type: functional; settings: for CC50: read-out: LC50 (the source's name); how it was run: as §1
[1] = Cytotoxicity against human IGROV-ET cells after 48 hrs by SRB assay; assay type: functional; settings: for CC50: read-out: LC50 (the source's name); how it was run: as §1
LoVo [2] = assay: Cytotoxicity against human doxorubicin resistant LoVo cells after 48 hrs by SRB assay; assay type: functional; settings: read-out: LC50 (the source's name); how it was run: as §1
LoVo [3] = assay: Cytotoxicity against human LoVo cells after 48 hrs by SRB assay; assay type: functional; settings: for CC50: read-out: LC50 (the source's name)
[4] = Cytotoxicity against human IGROV cells after 48 hrs by SRB assay; assay type: functional; settings: for CC50: read-out: LC50 (the source's name); how it was run: as §1
A549 = assay: Cytotoxicity against human A549 cells after 48 hrs by SRB assay; assay type: functional, cell-based; settings: for LC50: Homo sapiens, A549, 48 h; how it was run: as §1
[5] = Cytotoxicity against human HeLa-APL cells after 48 hrs by SRB assay; assay type: functional; how it was run: as §1
PANC-1 = assay: Cytotoxicity against human PANC1 cells after 48 hrs by SRB assay; assay type: functional; settings: PANC-1, 48 h; for CC50: read-out: LC50 (the source's name); how it was run: as §1
DU-145 = assay: Cytotoxicity against human DU145 cells after 48 hrs by SRB assay; assay type: functional, cell-based; settings: for TGI / GI50 / CC50: Homo sapiens, DU-145, 48 h; for GI50: read-out: GI50; for CC50: read-out: LC50 (the source's name); how it was run: as §1
K562 = assay: Cytotoxicity against human K562 cells after 48 hrs by SRB assay; assay type: functional; settings: K562, 48 h, read-out: LC50 (the source's name); how it was run: as §1
SK-BR-3 = assay: Cytotoxicity against human SKBR3 cells after 48 hrs by SRB assay; assay type: functional; settings: SK-BR-3, 48 h; for GI50: read-out: GI50; for CC50: read-out: LC50 (the source's name); how it was run: as §1

Compound	CC50 (HT-29) [µM]	CC50 (SK-MEL-28) [nM]	CC50 (HeLa) [nM]	CC50 [1] [nM]	GI50 (LoVo [3]) [µM]	TGI (LoVo [3]) [µM]	CC50 (LoVo [3]) [µM]	CC50 [4] [nM]	LC50 (A549) [nM]	LC50 (concentration giving 50% net cell kill) [5] [nM]	GI50 (PANC-1) [µM]	TGI (PANC-1) [µM]	CC50 (PANC-1) [nM]	CC50 (DU-145) [nM]	Activity (HT-29)	Activity (SK-MEL-28) [×10⁻⁶ M]	Activity (A549)	Activity (DU-145)	further results
C/C=C1\NC(=O)[C@H](Cc2ccccc2)NC(=O)[C@@H](C(C)C)NC(=O)[C@@H]([C@H](C)CC)NC(=O)[C@H](N)[C@H](C)OC(=O)[C@H](C(C)C)NC1=O	10.3	3870	3130	2280	14.9	16.9	9.83	2710	3580	3580	4.35	9.72	5520	3310	–	–	–	–	GI50 (HeLa): 740 nM; TGI (HeLa): 5.42 µM; TGI [1]: 5.58 µM; GI50 ([1]; read-out: GI50): 4400 nM; CC50 (LoVo [2]): 9.86 µM; TGI (DU-145): 6 µM; GI50 (DU-145): 5.1 µM; CC50 (K562): 8.32 µM
C/C=C1\NC(=O)[C@H](Cc2ccccc2)NC(=O)[C@@H](C(C)C)NC(=O)[C@@H]([C@H](C)CC)NC(=O)[C@H](NC(=O)[C@H](NC(=O)[C@H](CCCN)NC(=O)[C@H]2CCCN2C(=O)[C@H](NC(=O)[C@@H](NC(=O)[C@@H](NC(=O)[C@H](NC(=O)c2ccc(C)cc2)C(C)C)[C@@H](C)O)C(C)C)C(C)C)[C@H](C)CC)[C@H](C)OC(=O)[C@H](C(C)C)NC1=O	–	–	–	422	–	–	–	394	–	–	–	–	–	–	–	–	–	–	GI50 [1]: 421 nM; GI50 ([1]; read-out: GI50): 365 nM; GI50 [4]: 447 nM; GI50 ([4]; read-out: GI50): 479 nM; GI50 [5]: 950 nM; TGI [5]: 898 nM
C/C=C1\NC(=O)[C@H](Cc2ccccc2)NC(=O)[C@@H](C(C)C)NC(=O)[C@@H]([C@H](C)CC)NC(=O)[C@H](NC(=O)[C@H](NC(=O)[C@H](CCCN)NC(=O)[C@H]2CCCN2C(=O)[C@H](NC(=O)[C@@H](NC(=O)[C@@H](NC(=O)[C@H](NC(=O)CCC(C)C)C(C)C)[C@@H](C)O)C(C)C)C(C)C)[C@H](C)CC)[C@H](C)OC(=O)[C@H](C(C)C)NC1=O	–	–	–	–	–	–	–	–	–	–	–	–	–	–	3.42 ×10⁻⁷ M	3.42	3.42 ×10⁻⁷ M	3.42 ×10⁻⁷ M	–
C/C=C1\NC(=O)[C@H](Cc2ccccc2)NC(=O)[C@@H](C(C)C)NC(=O)[C@@H]([C@H](C)CC)NC(=O)[C@H](NC(=O)[C@H](NC(=O)[C@H](CCCN)NC(=O)[C@H]2CCCN2C(=O)[C@H](NC(=O)[C@@H](NC(=O)[C@@H](NC(=O)[C@H](NC(=O)C(F)(F)F)C(C)C)[C@@H](C)O)C(C)C)C(C)C)[C@H](C)CC)[C@H](C)OC(=O)[C@H](C(C)C)NC1=O	–	–	–	–	–	–	–	–	–	–	–	–	–	–	3.42 ×10⁻⁶ M	6.84	6.84 ×10⁻⁶ M	3.42 ×10⁻⁶ M	–
C/C=C1\NC(=O)[C@H](Cc2ccccc2)NC(=O)[C@@H](C(C)C)NC(=O)[C@@H]([C@H](C)CC)NC(=O)[C@H](NC(=O)[C@H](NC(=O)[C@H](CCCN)NC(=O)[C@H]2CCCN2C(=O)[C@H](NC(=O)[C@@H](NC(=O)[C@@H](NC(=O)[C@H](NC(=O)/C=C/C=C/C)C(C)C)[C@@H](C)O)C(C)C)C(C)C)[C@H](C)CC)[C@H](C)OC(=O)[C@H](C(C)C)NC1=O	–	–	–	–	–	–	–	–	–	–	–	–	–	–	6.85 ×10⁻⁷ M	6.85	3.43 ×10⁻⁶ M	6.85 ×10⁻⁶ M	–
C/C=C1\NC(=O)[C@H](Cc2ccccc2)NC(=O)[C@@H](C(C)C)NC(=O)[C@@H]([C@H](C)CC)NC(=O)[C@H](NC(=O)[C@H](NC(=O)[C@H](CCCN)NC(=O)[C@H]2CCCN2C(=O)[C@H](NC(=O)[C@@H](NC(=O)[C@@H](NC(=O)[C@H](NC(=O)CC(C)(C)C)C(C)C)[C@@H](C)O)C(C)C)C(C)C)[C@H](C)CC)[C@H](C)OC(=O)[C@H](C(C)C)NC1=O	–	–	–	–	–	–	–	–	–	–	–	–	–	–	3.42 ×10⁻⁷ M	3.42	1.71 ×10⁻⁶ M	3.42 ×10⁻⁷ M	–
CC[C@@H](C)[C@@H](NC(=O)[C@H](CCCN)NC(=O)[C@H]1CCCN1C(=O)[C@H](NC(=O)[C@@H](NC(=O)[C@@H](NC(=O)[C@H](NC(=O)CCCC(C)C)C(C)C)[C@@H](C)O)C(C)C)C(C)C)C(=O)N[C@H]1C(=O)N[C@H]([C@H](C)CC)C(=O)N[C@H](C(C)C)C(=O)N[C@@H](Cc2ccccc2)C(=O)N/C(=C\c2ccccc2)C(=O)N[C@@H](C(C)C)C(=O)O[C@H]1C	5.22	1390	936	629	0.836	1.42	1.89	559	1110	704	4.54	4.45	2140	893	–	–	–	–	GI50 (HT-29): 5.13 µM; TGI (HT-29): 10.1 µM; GI50 (HeLa): 1500 nM; TGI (HeLa): 1.18 µM; TGI (SK-BR-3): 1.15 µM; GI50 (SK-BR-3): 0.601 µM; CC50 (SK-BR-3): 806 nM; TGI (DU-145): 1.12 µM; GI50 (DU-145): 1.39 µM
C/C=C1\NC(=O)[C@H](Cc2ccccc2)NC(=O)[C@@H](C(C)C)NC(=O)[C@@H]([C@H](C)CC)NC(=O)[C@H](NC(=O)[C@H](NC(=O)[C@H](CCCN)NC(=O)[C@H]2CCCN2C(=O)[C@H](NC(=O)[C@@H](NC(=O)[C@@H](NC(=O)[C@H](NC(=O)CCCO)C(C)C)[C@@H](C)O)C(C)C)C(C)C)[C@H](C)CC)[C@H](C)OC(=O)[C@H](C(C)C)NC1=O	–	–	–	–	–	–	–	–	–	–	–	–	–	–	6.89 ×10⁻⁶ M	6.89	6.89 ×10⁻⁶ M	6.89 ×10⁻⁶ M	–
CC[C@@H](C)[C@@H](NC(=O)[C@H](CCCN)NC(=O)[C@H]1CCCN1C(=O)[C@H](NC(=O)[C@@H](NC(=O)[C@@H](NC(=O)[C@H](NC(=O)CCCC(C)C)C(C)C)[C@@H](C)O)C(C)C)C(C)C)C(=O)N[C@H]1C(=O)N[C@H]([C@H](C)CC)C(=O)N[C@H](C(C)C)C(=O)N[C@@H](Cc2ccccc2)C(=O)N[C@H]([C@H](C)O)C(=O)N[C@@H](C(C)C)C(=O)O[C@H]1C	5.37	2540	1490	1030	3.44	4.23	4.42	941	1150	1200	4.88	4.58	2210	1500	–	–	–	–	GI50 (HT-29): 11.8 µM; TGI (HT-29): 10.4 µM; TGI (SK-BR-3): 6.69 µM; GI50 (SK-BR-3): 6.15 µM; CC50 (SK-BR-3): 1880 nM
C/C=C1\NC(=O)[C@H](Cc2ccccc2)NC(=O)[C@@H](C(C)C)NC(=O)[C@@H]([C@H](C)CC)NC(=O)[C@H](NC(=O)[C@H](NC(=O)[C@H](CCCN)NC(=O)[C@H]2CCCN2C(=O)[C@H](NC(=O)[C@@H](NC(=O)[C@@H](NC(=O)[C@H](NC(=O)CCCOC(C)=O)C(C)C)[C@@H](C)O)C(C)C)C(C)C)[C@H](C)CC)[C@H](C)OC(=O)[C@H](C(C)C)NC1=O	–	–	–	–	–	–	–	–	–	–	–	–	–	–	6.7 ×10⁻⁶ M	6.7	6.7 ×10⁻⁶ M	6.7 ×10⁻⁶ M	–
